ROMK mod = ROMK potassium channel modulators, primary screen, cell-based, thallium flux, MLSMR library; ATP-sensitive inward rectifier potassium channel 1 (Homo sapiens), P48048; Tet-inducible ROMK, thallium flux fluorescence; actives lie on both sides; B-score at 10 µM; actives 2% (n = 130,000); AID 1918, 2009;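 active = signal ratio slope over the read window, or its plate-corrected B-score, at least 3 SD from the plate mean, either direction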;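 also: B-score of the F/F0 ratio slope over 7 to 12 s after thallium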
PKD1 kinase inh = inhibitors of human PKD1 kinase, biochemical, fluorescence polarization; PKD1 kinase fluorescence polarization assay; inhibition, % (test concentration not listed); actives 0.056% (n = 200,000); AID 797, 2007; in the data active = inhibition above about 50%
Mdm2 ligase inh = MDM2-luciferase reporter signal enhancers, primary screen, MDM2 E3 ligase inhibitor project, cell-based, luminescence, 1536-well. E3 ubiquitin-protein ligase Mdm2 (Homo sapiens), Q00987. cell-based MDM2 ubiquitination luciferase reporter, 2 h; 0 = plate control, 100 = twice control, blank-subtracted. signal enhancement, % at 5 µM. actives 0.11% (n = 210,000). AID 1230, 2008;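 active = signal enhancement of 30% or more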;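 also: luminescence tracks abundance of the self-degrading MDM2-luciferase fusion protein; higher signal means inhibition of MDM2 E3 ligase activity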
Target sequence (Q00987 whole entry, looked up, the tested form may be a part): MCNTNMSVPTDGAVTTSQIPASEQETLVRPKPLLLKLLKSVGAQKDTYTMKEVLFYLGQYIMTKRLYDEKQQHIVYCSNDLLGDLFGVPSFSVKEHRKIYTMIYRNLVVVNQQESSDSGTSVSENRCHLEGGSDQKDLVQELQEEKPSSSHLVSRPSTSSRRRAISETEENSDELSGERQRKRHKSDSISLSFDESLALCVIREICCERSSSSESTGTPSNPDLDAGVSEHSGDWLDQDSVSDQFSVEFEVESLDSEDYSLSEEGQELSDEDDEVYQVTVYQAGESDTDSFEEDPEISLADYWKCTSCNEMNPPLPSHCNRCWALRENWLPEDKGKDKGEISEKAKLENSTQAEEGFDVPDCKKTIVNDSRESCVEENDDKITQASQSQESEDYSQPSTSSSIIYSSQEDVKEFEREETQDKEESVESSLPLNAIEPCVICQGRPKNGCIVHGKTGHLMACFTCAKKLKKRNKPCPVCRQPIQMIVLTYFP
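Assay system: stable mammalian line carrying autodegrading MDM2–luciferase fusion reporter; Input: 2000 cells in each well; Compound dosing: single-point 5 µM; Schedule: 2 h compound exposure at 37 °C; Signal: SteadyLite luciferase luminescence after 15 min room-temperature reagent incubation; Evaluation: % luminescence enhancement versus blank-corrected plate control mean; Benchmarks: plate controls and plate blanks.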
DTT redox prof = compounds producing H2O2 with reducing agent – biochemical, NIH compound library profiling, artefact control for MLSCN library redox annotation, primary screen. DTT-dependent redox cycling H2O2, phenol red/HRP absorbance; 100% = 100 µM peroxide control, 0% = buffer. activation, % at 10 µM. actives 0.03% (n = 200,000);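 active = activation of at least 50% relative to the plate's high and low controls in the primary single-dose screen; inactive = activation below 50%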;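 also: compound incubated with DTT at 0.8 mM final as the reducing agent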
Cl transport mod = KCC2 cotransporter modulators, thallium flux, primary screen, cell-based, HEK293 KCC2, FluoZin-2 fluorescence, MLSMR; AID 1456, 2008; actives 2.2% (n = 190,000); Solute carrier family 12 member 5 (Homo sapiens), Q9H2X9; B-score of Tl+ flux slope (higher = more flux/activation; lower = inhibition) at 10 µM; KCC2 cells, thallium flux FluoZin-2 fluorescence;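 active = thallium flux slope and its plate-corrected score both differing from the plate sample mean at a set confidence after two filtering rounds, in either direction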;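 also: slope of fluorescence scaled to starting intensity during 10 to 20 s after thallium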
p97 inhibitor = inhibitors of human p97 ATPase, primary screen, biochemical | Transitional endoplasmic reticulum ATPase (Homo sapiens), P55072 | recombinant p97 ATPase, Kinase-Glo ATP luminescence, 3 h | inhibition, % at 8 µM | actives 0.42% (n = 220,000) | AID 1481, 2009; in the data active = inhibition above about 15%
Of the large screens only hits and unclear results are named; the others gave an inactive call. In the library only some 3.4% were active in any assay of this set; here they are far more common.

CC(/C=C1\SC(=S)N(NS(=O)(=O)c2ccccc2)C1=O)=C\c1ccccc1	none (no result: ROMK mod, PKD1 kinase inh, DTT redox prof)
O=C(CCc1ccccc1)NNC(=S)NC(=O)c1ccc(Cl)cc1	Cl transport mod 68.3
S=c1nc(-c2ccc(Br)cc2)oc2c1CCCC2	Cl transport mod 83 (no result: ROMK mod)
COc1ccc(NC(=O)/C(Cl)=C(/Cl)S(=O)Cc2ccccc2Cl)cn1 (centres undefined)	p97 inhibitor 15.3 (no result: ROMK mod)
Cc1ccc(C=C2C(Cl)=C(Cl)C(Cl)=C2Cl)cc1	Mdm2 ligase inh 49.4 (no result: ROMK mod, PKD1 kinase inh, DTT redox prof)
Cc1ccc(C(=O)NC(=S)NNC(=O)COc2ccccc2C)cc1	ROMK mod 3.05, Cl transport mod 31.1
Cc1ccc(OCCNC(=O)/C=C/c2ccccc2)cc1	none
COC(=O)CCCCC(=O)C1C(=O)CC(C)(C)C(C(=O)OC)C1=O (centres undefined)	none (no result: ROMK mod)
CN(C)CCCNC(=O)c1cc(S(=O)(=O)N2CCOCC2)ccc1F	none
Cc1ccc(C)c(NC(=S)c2nc3ccccc3s2)c1	Cl transport mod 22.3 (no result: ROMK mod)
O=C1NC2(CCCCC2)C(=O)N1/N=C/c1ccccc1Br	none
CCOC(=O)C1(Cc2cccc(OC)c2)CCN(C/C=C/c2ccccc2)CC1	none
Cc1ccc(Oc2ccccc2/C=C/C(=O)O)cc1	none (no result: ROMK mod)
CC(C)OP(=O)(OC(C)C)C(Nc1ccc(C(=O)O)cc1)c1ccccc1 (centres undefined)	none (no result: PKD1 kinase inh, DTT redox prof)
O=C(CNC(=S)NC(=O)c1ccco1)c1ccccc1	Cl transport mod 5.46 (no result: ROMK mod)
Cc1sc2ncn(CCn3cnc4sc(C)c(C)c4c3=O)c(=O)c2c1C	none
O=C(Cc1ccc(-n2c(=O)c3ccccc3n(Cc3ccccc3F)c2=O)cc1)NCC1CCCO1 (centres undefined)	none
O=C1NC(=O)c2cc(NC(=O)C3COc4ccccc4O3)ccc21 (centres undefined)	Mdm2 ligase inh 43.5
S=c1[nH]nc(COc2ccc3ccccc3c2)o1	Cl transport mod -5.71 (no result: ROMK mod)
Cc1cc(C)nc(N2CCCC(C(=O)Nc3nnc(C(C)(C)C)s3)C2)n1 (centres undefined)	none (no result: Cl transport mod)
COc1ccc(/C=C2\CC/C(=C\c3ccc(OC)cc3OC)C2=O)c(OC)c1	ROMK mod -2.73
O=C(O)CSc1nnnn1-c1ccccc1	none
Cc1ccccc1NC(=O)CN(c1ccc(F)cc1)S(C)(=O)=O	none
Cc1cc(-c2c(C)[nH]n(-c3ccc(Cl)cc3)c2=O)n[nH]1	none (no result: ROMK mod)
CCSC1=C(C#N)C(c2ccc3c(c2)OCO3)C2=C(CCCC2=O)N1 (centres undefined)	none
CN(C)NC(=S)Nc1ccc(S(=O)(=O)N2CCCCC2)cc1	none (no result: ROMK mod, PKD1 kinase inh, DTT redox prof)
Fc1cccc(/C=N/NC(=S)Nc2ccccc2Cl)c1	Cl transport mod 40.7
Cc1ccc(C(=O)CC(=O)COc2ccc(Cl)cc2C)cc1	Cl transport mod 17.1 (no result: ROMK mod)
O=C1/C(=C/c2cccnc2)Sc2ccccc21	ROMK mod -4.49
COc1cc2cccc(OC)c(=O)c2c(OC)c1OC	none
Cc1c(NC(=O)CSc2ccc(Cl)cc2)cccc1-c1nc2cc(Cl)ccc2o1	none (no result: ROMK mod)
CCOc1ccc(NC(=S)NCCCN2CCN(c3ccc(OC)cc3)CC2)cc1	none
N#Cc1nc(Cc2cccc3ccccc23)oc1NCc1ccc(F)cc1	none
Cc1ccc(NC(=O)c2ccc(OC(=O)COc3ccc(Cl)cc3C)cc2)cc1	none
COc1ccc(-c2nnc(NC(=O)c3ccc(S(=O)(=O)N4CCCc5ccccc54)cc3)o2)cc1	Cl transport mod 12 (no result: ROMK mod)
Cc1ccc(NC(N)=S)cc1C	none (no result: ROMK mod)
CCC(c1nnnn1CCOC)N(Cc1ccc(C)cc1)Cc1cc2cc(OC)ccc2[nH]c1=O (centres undefined)	Cl transport mod -3.1 (no result: ROMK mod)
NC(=O)c1c(NC(=O)C2CCCO2)sc2c1CCCC2 (centres undefined)	Mdm2 ligase inh 34 (no result: ROMK mod)
COc1cccc(NC(=S)N/N=C2/CCCCc3ccccc32)c1	Cl transport mod 24 (no result: ROMK mod)
COc1ccc(OC)c(CNn2c(-c3ccccc3F)nc3ccccc3c2=O)c1	Mdm2 ligase inh 42.6 (no result: ROMK mod)
CCN(CC)c1ccc(C=O)c(OC)c1	none
O=C1CCN(Cc2ccccc2)S(=O)(=O)c2ccccc21	Mdm2 ligase inh 40 (no result: ROMK mod, PKD1 kinase inh, DTT redox prof, p97 inhibitor)
NCC(O)COc1ccc2c(c1)OCO2 (centres undefined)	none (no result: ROMK mod, Cl transport mod)
CCOC(=O)c1c(-c2cccs2)csc1NC(C)=O	none
O=[N+]([O-])c1ccc(C(=S)N2CCN(Cc3ccccc3)CC2)cc1	none (no result: ROMK mod, Cl transport mod)
COc1ccc(NC(=O)C(=O)NNC(=O)C(C)Oc2ccc(Cl)cc2Cl)cc1 (centres undefined)	ROMK mod 4.79, Cl transport mod 76.3
O=C(Nc1nc(-c2cccs2)cs1)c1cc2ccccc2oc1=O	ROMK mod 1.63
O=C1C=C(Nc2cccc(O)c2)CC(c2ccco2)C1 (centres undefined)	none
CC(/C=N/n1c(COc2ccccc2)n[nH]c1=S)=C\c1ccccc1	Cl transport mod 7.8 (no result: ROMK mod)
COC(=O)Cc1c(O)ccn(Cc2ccc3c(c2)OCO3)c1=O	none
N#C/C(=N\Nc1cccc(C(F)(F)F)c1)C(=O)c1csc(-c2cccnc2)n1	ROMK mod -3.85, Cl transport mod -6.13 (no result: PKD1 kinase inh, DTT redox prof)
O=C(Cc1ccc(-n2c(=O)c3ccccc3n(Cc3ccccc3Cl)c2=O)cc1)NCC1CCCO1 (centres undefined)	Mdm2 ligase inh 30 (no result: Cl transport mod)
Oc1[nH]c2c(Cl)cc(Cl)cc2c1N=NC(=S)NCC1CCCO1 (centres undefined)	Cl transport mod 56 (no result: ROMK mod)
CCOC(=O)C1=NN(C(=O)c2ccccc2)C(O)(c2ccc(C)cc2)C1 (centres undefined)	Cl transport mod 52
CCOC(=O)N1CCN(S(=O)(=O)c2cc(-c3nn4c(C)nnc4c4ccccc34)ccc2C)CC1	none (no result: ROMK mod)
C/C(=N\NC(=O)c1csc(C)c1C)c1ccco1	none
CCCOC(=O)c1ccc(O)c(OC)c1	Mdm2 ligase inh 45 (no result: ROMK mod, Cl transport mod)
O=C(NC(=S)N1CCCc2ccccc21)c1ccc(Br)cc1	Cl transport mod 71.8 (no result: ROMK mod)
c1ccc(-c2nnn(C34CC5CC(CC(C5)C3)C4)n2)cc1	none (no result: ROMK mod)
CCNC(=S)Nc1scc(-c2ccccc2)c1C(=O)OCC	Cl transport mod 42
COC(=O)c1ccc(NC(=S)NC(=O)c2c(Cl)cnn2C)cc1	Cl transport mod 36.3 (no result: ROMK mod)
COCc1nnc(NC(=O)c2ccc(S(=O)(=O)N3CCCc4ccccc43)cc2)o1	none
CCN(CC)C(=O)c1sc(NC(=O)c2ccoc2C)c(C(=O)OC)c1C	Cl transport mod 8.42 (no result: ROMK mod)
COc1cc(OC)cc(C(=O)Nc2nc(-c3ccccc3)c(-c3ccccc3)o2)c1	Cl transport mod 9.96 (no result: ROMK mod)
O=C(N/C(=C/c1cccnc1)C(=O)N1CCOCC1)c1ccccc1F	none (no result: ROMK mod, PKD1 kinase inh, DTT redox prof)

Screens from PubChem BioAssay.
